Sampled rows, rich in hits. Any-hit rate of the full collection: about 4.3%.
ALR H2O2 inh: inhibitors of human sulfhydryl oxidase ALR | purified ALR, DTT oxidation, H2O2 HRP-luminol luminescence | inhibition, % (concentration not given with the values) | 3.8% of 290,000 active;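 active means mean replicate inhibition above about 79%, with every replicate also reaching it, limit read from the data; inconclusive means only one of the two criteria met; inactive means mean below limit and not every replicate reaching it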
PREPL inh: inhibits the human prolyl oligopeptidase-like enzyme | Q4J6C6 | recombinant PREPL, fluorescence polarization activity-based probe | inhibition, % at 5.96 µM | 0.68% of 320,000 active | AID 2751; in the data active means inhibition above about 43%;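 further: 0% = enzyme with DMSO and 100% = wells lacking enzyme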
UBC13 inh: blocks human UBC13 polyubiquitin chain formation; AID 485273; 0.47% of 330,000 active; P61088; TR-FRET; inhibition, % at 20 µM; in the data active means inhibition above about 45%, passing the limit was not always enough; inconclusive means no clear call, values can overlap the other calls
Rin1-Abl PPI inh: inhibitors of human Rin1-Abl protein interaction; inhibition, % at 7.35 µM; TR-FRET Rin1/Abl binding, biochemical; 0.4% of 360,000 active; in the data active means inhibition above about 5%, passing the limit was not always enough
RBBP9 inhibitor: human RBBP9 hydrolase inhibition; O75884; recombinant RBBP9, FP-Rh probe fluorescence polarization; inhibition, % at 7.94 µM; 0.2% of 220,000 active; AID 1515;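 active means inhibition above the campaign mean of all tested compounds plus 3 SD, cut at about 14% in these data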;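 further: plate controls were DMSO wells with RBBP9 for no effect and wells lacking RBBP9 protein for full effect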
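Measured by: FP readout at 525/598 nm; material: recombinant human RBBP9; also added: Serine-hydrolase probe FP-Rh, 375 nM pre-mixing; medium: Tris buffer pH 8.0, NaCl, Pluronic; replication: one well per compound; doses: one concentration, 7.94 µM nominal, 0.794% DMSO; timing: preincubation 30 min plus labeling 45 min at 25 °C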
SUMO HTRF inh: inhibitors of human SUMOylation (UBC9); inhibition, % at 35 µM; 0.36% of 290,000 active; HTRF SUMOylation assay, SAE1/SAE2 + UBC9, in vitro; AID 2006; P63279; in the data active means inhibition above about 50%, passing the limit was not always enough; inconclusive means no clear call, values can overlap the other calls
Starred values were filed as active, the others as inactive; ? = inconclusive; nt = no result shown.

SMILES	ALR H2O2 inh	PREPL inh	UBC13 inh	Rin1-Abl PPI inh	RBBP9 inhibitor	SUMO HTRF inh
CC1CCc2c(sc(/N=C/c3ccco3)c2C(N)=O)C1 (stereo unspecified)	-2	4	9	1	-6	15
O=[N+]([O-])c1cc(/C=N/O)ccc1N1CCCC1	92*	-1	-72	-6	-5	2
CCC(=O)c1ccc(/C=C/c2nc3ccccc3n2C)o1	11	4	9	-1	-4	62*
O=[N+]([O-])c1ccccc1N=Nc1ccc(O)cc1	80*	-1	-44	0	nt	nt
Cc1cc(C)c(S(=O)(=O)Nc2ccc(N3CCOCC3)cc2)c(C)c1	86*	-8	-7	-1	-6	-18
CCOC(=O)N1CCC(N2C(=O)c3ccccc3C2Nc2cc(OC)c(OC)c(OC)c2)CC1 (stereo unspecified)	9	5	-1	2	-3	-8
O=C(NC1CCCc2ccccc21)c1ccccc1OC(F)F (stereo unspecified)	-10	-7	7	0	nt	6
CCOC(=O)C1CCN(c2c(NCCCN3CCN(Cc4ccccc4)CC3)c(=O)c2=O)CC1	-3	12	-6	-1	-5	9
COc1cc(/C=N/Nc2nc(=O)[nH]nc2C)cc(OC)c1O	93*	-2	-20	-1	-12	-19
COc1cc(C(=O)n2nc(C)cc2C)ccc1O	95*	-2	-16	-1	-2	1
COc1ccccc1-n1c(CCC(=O)O)ccc1-c1ccccc1	90*	14	1	-2	nt	16
CN(CCc1ccccc1)C(=O)c1ccc(NC(=O)Cc2ccc(NC(=O)C3CCCN(C(=O)CCc4ccccc4)C3)cc2)cc1 (stereo unspecified)	nt	nt	nt	2	nt	nt
N#C/C(=C\c1ccc(O)c(O)c1)C(=O)NCCCc1ccccc1	nt	18	-15	-1	-8	-22
CS(=O)(=O)c1cccc(C(=O)Nc2nnc(C3=COCCO3)o2)c1	99*	-1	-6	-2	nt	nt
Cn1c(=O)oc2cc(S(=O)(=O)Nc3ccc(O)cc3)ccc21	99*	nt	-6	0	nt	19
CC(C)NS(=O)(=O)c1ccc2c(c1)NCC2	99*	1	-2	1	-6	1
COc1cccc(CNC(=O)C2CCN(S(=O)(=O)c3ccc4c(c3)C(C)(C)C(=O)N4C)CC2)c1	nt	nt	nt	2	nt	nt
NNC(=O)c1ccccc1CO	79*	1	-6	nt	nt	nt
COc1ccc(/C=N/NC(=O)c2ccco2)cc1Cn1nc(C)cc1C	77*	-34	-1	-1	-11	7
O=C(N/N=C/c1cc2c(cc1Cl)OCO2)c1cc(-c2ccccc2)n[nH]1	nt	-10	-13	-3	nt	7
COc1ccc(N2CCN(C(CNC(=O)C(=O)NCc3cccs3)c3ccco3)CC2)cc1 (stereo unspecified)	36	0	-2	-3	-9	20
COc1ccc(N2CCN(C(=O)CCNC(=O)Cn3ccc4ccccc4c3=O)CC2)cc1	85*	5	-2	-4	-5	-4
N#Cc1nc(-c2ccco2)oc1N1CCN(c2ccccc2)CC1	18	39	2	-4	4	24
O=C(CSCc1ccc(Cl)cc1)Nc1ccc(O)cc1C(=O)O	96*	-4	-4	3	nt	14
CC(C)c1ccc(C(=O)CN2C(=O)NC3(CCc4ccccc43)C2=O)cc1 (stereo unspecified)	4	4	-12	6	nt	nt
CCCOC(=O)Nc1ccc(N2CCCCC2)cc1	97*	13	-9	-2	4	-12
Fc1ccc(CN2C3=NCCN3c3ccccc32)cc1	95*	19	0	4	7	4
CCOc1ccc(C2C(C#N)=C(N)SC(N)=C2C#N)c(OCC)c1	10	-27	?	-13	-17	-3
N#C/C(=C\c1ccc(O)c(O)c1)C(=O)c1ccc(O)c(O)c1	100*	18	-203	-1	nt	nt
Cc1ccc(Cn2ncc(Cl)c(Cl)c2=O)cc1	15	0	22	1	-3	10

Screens: PubChem, several laboratories
